pIC50: −log10 of the molar value.
Legend:
Blood = assay: Inhibition of LTB4 production in calcium ionophore treated A23187 human whole blood after 15 mins; assay type: functional, tissue-based; conditions: 0.25 h
[1] = Inhibition of LTB4 production in calcium ionophore A23187 treated human leukocytes; assay type: functional, cell-based; conditions: Leukocyte
How it was run: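 Human leukocytes challenged with calcium ionophore; LTB4 produced by the cells was measured. IC50 is the average of n ≥ 3.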

[2] = target: T1, Arachidonate 5-lipoxygenase-activating protein (Homo sapiens, UniProt P20292); assay: Binding affinity to FLAP in human PMN derived membrane; assay type: cell membranes
T1 sequence (P20292 whole entry): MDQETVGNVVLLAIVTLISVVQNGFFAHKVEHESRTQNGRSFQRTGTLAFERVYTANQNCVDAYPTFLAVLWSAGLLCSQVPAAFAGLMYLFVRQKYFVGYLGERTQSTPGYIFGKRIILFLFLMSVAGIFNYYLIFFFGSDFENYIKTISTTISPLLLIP
How it was run: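 FLAP binding measured in membranes derived from human polymorphonuclear leukocytes (PMN). IC50 values are the average of n ≥ 3.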

[3] = Bioavailability in rat at 10 mg/kg; assay type: ADME, organism-based; conditions: in vivo
How it was run: (§1)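 Rat, oral dosing at 10 mg/kg given as the sodium carboxylate salt. Read-outs: F, clearance, Cmax, AUC and half-life.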

CYP3A4 = CYP3A4 (Homo sapiens, UniProt P08684); assay: Inhibition of CYP3A4 at 10 uM; assay type: ADME
Sequence of CYP3A4 (P08684 whole entry): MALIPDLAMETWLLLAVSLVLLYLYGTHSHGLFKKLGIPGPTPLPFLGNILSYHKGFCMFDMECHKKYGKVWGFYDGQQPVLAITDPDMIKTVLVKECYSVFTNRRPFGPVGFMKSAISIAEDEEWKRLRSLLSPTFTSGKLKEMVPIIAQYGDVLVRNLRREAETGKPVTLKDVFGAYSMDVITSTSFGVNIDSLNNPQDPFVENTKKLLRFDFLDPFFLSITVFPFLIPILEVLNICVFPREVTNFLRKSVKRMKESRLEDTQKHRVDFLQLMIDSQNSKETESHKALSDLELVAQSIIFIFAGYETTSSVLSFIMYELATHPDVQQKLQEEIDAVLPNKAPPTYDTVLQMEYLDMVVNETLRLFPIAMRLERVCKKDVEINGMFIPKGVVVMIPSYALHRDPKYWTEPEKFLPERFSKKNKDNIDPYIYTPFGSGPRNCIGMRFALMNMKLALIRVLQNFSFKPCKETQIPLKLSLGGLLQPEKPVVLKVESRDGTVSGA

[4] = Cmax in rat at 10 mg/kg, po; assay type: ADME, organism-based; set-up: dose 10 mg/kg, route oral; conditions: in vivo; how it was run: as §1
CYP2C9 = CYP2C9 (Homo sapiens, UniProt P11712); assay: Inhibition of CYP2C9 at 10 uM; assay type: ADME
Sequence of CYP2C9 (P11712 whole entry): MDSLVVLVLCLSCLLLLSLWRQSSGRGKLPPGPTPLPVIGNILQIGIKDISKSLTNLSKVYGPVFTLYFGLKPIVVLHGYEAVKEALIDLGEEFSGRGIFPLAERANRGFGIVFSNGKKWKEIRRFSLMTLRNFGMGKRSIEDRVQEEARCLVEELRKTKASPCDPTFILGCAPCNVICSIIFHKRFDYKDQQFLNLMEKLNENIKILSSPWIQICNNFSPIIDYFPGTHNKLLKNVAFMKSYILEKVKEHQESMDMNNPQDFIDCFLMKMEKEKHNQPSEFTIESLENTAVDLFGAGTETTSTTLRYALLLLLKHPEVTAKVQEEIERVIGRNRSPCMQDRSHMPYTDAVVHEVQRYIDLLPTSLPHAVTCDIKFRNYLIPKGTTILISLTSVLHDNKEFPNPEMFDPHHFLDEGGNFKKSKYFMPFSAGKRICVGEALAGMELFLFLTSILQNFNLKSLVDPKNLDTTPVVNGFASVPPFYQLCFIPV

[5] = Clearance in rat at 10 mg/kg, po; assay type: ADME, organism-based; set-up: dose 10 mg/kg, route oral; conditions: in vivo; how it was run: as §1
[6] = AUC in rat at 10 mg/kg, po; assay type: ADME, organism-based; set-up: dose 10 mg/kg, route oral; conditions: plasma; how it was run: as §1
Cytochrome P450 2C9 = Cytochrome P450 2C9 (Homo sapiens, UniProt P11712); assay: Inhibition of CYP2C9; assay type: ADME
Sequence of Cytochrome P450 2C9 (P11712 whole entry): as above

| SMILES | pIC50 (Blood) | pIC50 [1] | pIC50 [2] | further results |
| --- | --- | --- | --- | --- |
| COc1ccc(-c2ccc(Cn3c(CC(C)(C)C(=O)O)c(SC(C)(C)C)c4cc(OC[C@@H]5Cc6ccccc6N5C(C)=O)ccc43)cc2)nn1 | 5.96 | 7.90 | 8.49 |  |
| COc1nc(-c2ccc(Cn3c(CC(C)(C)C(=O)O)c(SC(C)(C)C)c4cc(OC[C@@H]5Cc6ccccc6N5C(C)=O)ccc43)cc2)cs1 | 6.24 | 9.22 | 8.60 |  |
| CC(C)(C)Sc1c(CC(C)(C)C(=O)O)n(Cc2ccc(Cl)cc2)c2ccc(OC[C@@H]3CCCN3C(=O)c3ccccc3)cc12 | 4.65 | 6.96 | 5.87 |  |
| CC(C)(C)Sc1c(CC(C)(C)C(=O)O)n(Cc2ccc(Cl)cc2)c2ccc(OC[C@@H]3CCC(=O)N3)cc12 | 5.04 | 6.97 | 6.21 |  |
| CC(=O)N1c2ccccc2C[C@H]1COc1ccc2c(c1)c([S+]([O-])C(C)(C)C)c(CC(C)(C)C(=O)O)n2Cc1ccc(Cl)cc1 (stereo partly drawn) | 4.64 | 6.47 | 7.13 |  |
| COc1ccc(-c2ccc(Cn3c(CC(C)(C)C(=O)O)c(SC(C)(C)C)c4cc(OC[C@@H]5Cc6ccccc6N5C(C)=O)ccc43)cc2)nc1 | 6.43 | 9.30 | 8.42 |  |
| CC(C)(C)Sc1c(CC(C)(C)C(=O)O)n(Cc2ccc(Cl)cc2)c2ccc(OC[C@@H]3Cc4ccccc4N3)cc12 | 5.84 | 8.39 | 7.07 |  |
| CC(C)(C)OC(=O)N1c2ccccc2C[C@@H]1COc1ccc2c(c1)c(SC(C)(C)C)c(CC(C)(C)C(=O)O)n2Cc1ccc(Cl)cc1 | 4.91 | 6.99 | < 5.00 |  |
| CC(=O)N1c2ccccc2C[C@H]1COc1ccc2c(c1)c(SC(C)(C)C)c(CC(C)(C)C(=O)O)n2Cc1ccc(Cl)cc1 | 6.77 | 9.30 | 8.85 | bioavailability [3]: 11%; inhibition at 10 µM (CYP3A4): 80%; Cmax [4]: 270 nM; inhibition at 10 µM (CYP2C9): 96%; CL/F [5]: 25 mL/min/kg |
| CC(C)C(=O)N1CCC[C@H]1COc1ccc2c(c1)c(SC(C)(C)C)c(CC(C)(C)C(=O)O)n2Cc1ccc(Cl)cc1 | 5.25 | 7.29 | 6.73 |  |
| CC(C)(C)OC(=O)N1c2ccccc2C[C@H]1COc1ccc2c(c1)c(SC(C)(C)C)c(CC(C)(C)C(=O)O)n2Cc1ccc(Cl)cc1 |  | 6.97 | 5.96 |  |
| CC(C)(C)OC(=O)N1CCC[C@@H]1COc1ccc2c(c1)c(SC(C)(C)C)c(CC(C)(C)C(=O)O)n2Cc1ccc(Cl)cc1 | 4.17 | 6.71 | 5.74 |  |
| CC(C)(C)Sc1c(CC(C)(C)C(=O)O)n(Cc2ccc(Cl)cc2)c2ccc(OCC(O)c3ccc(F)cc3)cc12 (stereo not drawn) | 6.33 | 8.15 | 7.72 |  |
| CC(=O)N1c2ccccc2C[C@H]1COc1ccc2c(c1)c(CCC(C)(C)C)c(CC(C)(C)C(=O)O)n2Cc1ccc(Cl)cc1 | 6.39 | 8.38 | 8.33 | inhibition at 10 µM (CYP3A4): > 80%; inhibition at 10 µM (CYP2C9): > 80% |
| CC(=O)N1c2ccccc2C[C@H]1COc1ccc2c(c1)c(C(=O)C(C)C)c(CC(C)(C)C(=O)O)n2Cc1ccc(Cl)cc1 | 5.31 | 7.69 | 7.69 |  |
| CC(=O)N1c2ccccc2C[C@H]1COc1ccc2c(c1)c(C(=O)c1ccccc1)c(CC(C)(C)C(=O)O)n2Cc1ccc(Cl)cc1 | 4.20 | 6.58 | < 5.00 |  |
| CC(C)(C)Sc1c(CC(C)(C)C(=O)O)n(Cc2ccc(Cl)cc2)c2ccc(OCC(=O)c3ccc(F)cc3)cc12 | 4.93 | 6.11 | 7.89 |  |

| SMILES | pIC50 (Blood) | pIC50 [1] | pIC50 [2] | further results |
| --- | --- | --- | --- | --- |
| CC(=O)N1c2ccccc2C[C@H]1COc1ccc2c(c1)c(SC(C)(C)C)c(CC(C)(C)C(=O)O)n2Cc1ccc(-c2ccc(F)cn2)cc1 | 6.63 | 9.30 | 8.77 |  |
| CC(=O)N1c2ccccc2C[C@H]1COc1ccc2c(c1)cc(CC(C)(C)C(=O)O)n2Cc1ccc(Cl)cc1 | 4.50 | 7.89 | 6.66 |  |
| CC(C)(C)OC(=O)N1CCC[C@H]1COc1ccc2c(c1)c(SC(C)(C)C)c(CC(C)(C)C(=O)O)n2Cc1ccc(Cl)cc1 | 4.76 | 7.54 | 5.95 |  |
| CC(C)(C)Sc1c(CC(C)(C)C(=O)O)n(Cc2ccc(Cl)cc2)c2ccc(OC[C@@H]3CCCN3S(C)(=O)=O)cc12 | 5.37 | 7.52 | 6.36 |  |
| CC(=O)N1c2ccccc2C[C@H]1COc1ccc2c(c1)c(C(=O)C(C)(C)C)c(CC(C)(C)C(=O)[O-])n2Cc1ccc(Cl)cc1.[Na+] |  |  |  | bioavailability [3]: 7%; Cmax [4]: 270 nM |
| CC(=O)N1c2ccccc2C[C@H]1COc1ccc2c(c1)c(S(=O)(=O)C(C)(C)C)c(CC(C)(C)C(=O)O)n2Cc1ccc(Cl)cc1 | 5.76 | 7.72 | 8.35 |  |
| CCC(=O)N1CCC[C@H]1COc1ccc2c(c1)c(SC(C)(C)C)c(CC(C)(C)C(=O)O)n2Cc1ccc(Cl)cc1 | 6.51 | 8.82 | 8.40 |  |
| CC(=O)N1CCC[C@H]1COc1ccc2c(c1)c(SC(C)(C)C)c(CC(C)(C)C(=O)O)n2Cc1ccc(Cl)cc1 | 6.39 | 7.80 | 8.22 | bioavailability [3]: 10%; inhibition at 10 µM (CYP3A4): 64%; AUC [6]: 1200 ng·h/mL; inhibition at 10 µM (CYP2C9): 93%; CL/F [5]: 20 mL/min/kg |
| CC(C)(C)Sc1c(CC(C)(C)C(=O)O)n(Cc2ccc(Cl)cc2)c2ccc(OCc3ccc4ccccc4n3)cc12 [QUIFLAPON] |  |  |  | pIC50 (Cytochrome P450 2C9): 6.30 |
| CC(=O)N1c2ccccc2C[C@H]1COc1ccc2c(c1)c(C(=O)C(C)(C)C)c(CC(C)(C)C(=O)O)n2Cc1ccc(Cl)cc1 | 6.28 | 8.89 | 7.72 |  |
| CC(=O)N1c2ccccc2C[C@H]1COc1ccc2c(c1)c(Cc1ccccc1)c(CC(C)(C)C(=O)O)n2Cc1ccc(Cl)cc1 | 6.37 | 8.82 | 7.82 | inhibition at 10 µM (CYP3A4): > 80%; inhibition at 10 µM (CYP2C9): > 80% |
| CC(C)(C)Sc1c(CC(C)(C)C(=O)O)n(Cc2ccc(Cl)cc2)c2ccc(OCC(N)=O)cc12 | 5.67 | 7.55 | 7.42 |  |
| CC(=O)N1c2ccccc2C[C@H]1COc1ccc2c(c1)c(CC(C)C)c(CC(C)(C)C(=O)O)n2Cc1ccc(Cl)cc1 | 6.70 | 9.30 | 7.46 | inhibition at 10 µM (CYP3A4): > 80%; inhibition at 10 µM (CYP2C9): > 80% |
| CC(=O)N[C@H](COc1ccc2c(c1)c(SC(C)(C)C)c(CC(C)(C)C(=O)O)n2Cc1ccc(Cl)cc1)c1ccccc1 | 4.64 | 7.14 | 6.24 |  |
| COc1ccc(-c2ccc(Cn3c(CC(C)(C)C(=O)O)c(SC(C)(C)C)c4cc(OC[C@@H]5Cc6ccccc6N5C(C)=O)ccc43)cc2)cn1 | 6.56 | 8.74 | 8.03 |  |
| CC(C)(C)Sc1c(CC(C)(C)C(=O)O)n(Cc2ccc(Cl)cc2)c2ccc(OC[C@@H]3CCCN3C(=O)C3CC3)cc12 | 6.05 | 8.10 | 7.30 |  |
| CC(C)(C)Sc1c(CC(C)(C)C(=O)O)n(Cc2ccc(Cl)cc2)c2ccc(OC[C@@H]3CCCN3)cc12 |  | 5.56 | < 5.00 |  |

— ChEMBL document CHEMBL1153124, “5-Lipoxygenase-activating protein inhibitors. Part 2: 3-{5-((S)-1-Acetyl-2,3-dihydro-1H-indol-2-ylmethoxy)-3-tert-butylsulfanyl-1-[4-(5-methoxy-pyrimidin-2-yl)-benzyl]-1H-indol-2-yl}-2,2-dimethyl-propionic acid (AM679)--a potent FLAP inhibitor” (Bioorg Med Chem Lett, 2010)
